A selection: hits, their analogues and other compounds. The true share with any hit is near 4.1%.
FLuc inh counter = inhibits firefly luciferase, flagging false hits in luciferase inhibition screens; AID 1006; inhibition, % at 10 µM; ATPLite firefly luciferase biochemical luminescence, 10 min; 200,000 tested, 1.5% active; P08659;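 active = inhibition above about 50% when tested at 10 µM, limit read from the data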
Target sequence (P08659 whole entry, looked up): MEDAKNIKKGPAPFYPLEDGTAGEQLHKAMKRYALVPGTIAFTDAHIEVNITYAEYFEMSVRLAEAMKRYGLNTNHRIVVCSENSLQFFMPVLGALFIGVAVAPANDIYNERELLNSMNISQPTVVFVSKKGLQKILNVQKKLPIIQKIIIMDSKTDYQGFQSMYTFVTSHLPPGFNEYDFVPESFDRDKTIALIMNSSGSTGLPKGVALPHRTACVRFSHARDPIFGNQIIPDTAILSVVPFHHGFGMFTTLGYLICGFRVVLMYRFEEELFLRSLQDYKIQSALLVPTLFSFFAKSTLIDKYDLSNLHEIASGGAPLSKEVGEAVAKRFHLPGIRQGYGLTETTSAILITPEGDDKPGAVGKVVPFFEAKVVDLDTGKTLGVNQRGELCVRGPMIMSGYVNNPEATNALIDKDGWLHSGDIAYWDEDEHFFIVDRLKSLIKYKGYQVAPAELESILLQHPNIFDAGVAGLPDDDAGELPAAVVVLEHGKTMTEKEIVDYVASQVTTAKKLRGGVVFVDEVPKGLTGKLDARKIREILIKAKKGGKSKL
FLuc stim CS = affects firefly luciferase, flagging false hits in luciferase stimulation screens | P08659 | activation factor at 10 µM | 200,000 tested, under 10 active | ATPlite luciferase biochemical, luminescence, 10 min; 0 = ATP-free wells, 1 = DMSO control;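 active = luciferase activation factor, scaled between plate controls, of at least 2 with compound at 10 µM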
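System: cell-free luciferase reagent; medium: PBS as buffer for the ATP substrate; doses: test compounds dosed from 2 mM stocks in 100% DMSO; incubation: 10 min, room temperature; measured by: luminescence from luciferase reaction; read-out: luciferase activation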
NF-kB expr up = NF-kB expression increase, human neuronal cells | NF-kB reporter expression; active compounds read high | fold change at 12.5 µM | 190,000 tested, 1.6% active | AID 1239; in the data active = fold change above about 3.3
STAT1 activator = increases IFN-gamma driven STAT1 reporter signal; NIH 3T3 STAT1-luciferase reporter, luminescence; 100% = IFN-gamma alone, no compound; activation (% of control), % at 5.5 µM; 200,000 tested, 2.6% active; AID 932;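 active = activation above the screen-wide mean activation plus 3 SD, cut at about 130% in these data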
APP 5'UTR act = APP 5'UTR luciferase reporter activation | 190,000 tested, 1% active | SH-SY5Y APP 5'UTR luciferase reporter, luminescence; zero percent = DMSO vehicle wells | activation, % at 2 µM | AID 1276;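 active = activation above a set limit, based on mean plus 3 SD of controls, cut at about 140% in these data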
STAT1 activ conf = STAT1 activation, confirmation assay; AID 1262; activation (% of control), % at 5.7 µM; NIH 3T3 STAT1-luciferase reporter, IFN-gamma potentiation, luminescence; 100% = IFN-gamma EC80 alone, no compound; 1,200 tested, 97% active; shares compounds with STAT1 activator;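 active = activation above a set limit carried over from the earlier primary STAT1 screen, cut at about 140% in these data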
NFkB act = NF-kappaB activation in STAT1 activator counter-screen | shares compounds with STAT1 activator | HEK293T NF-kB luciferase reporter, TNF-alpha stimulated, luminescence; 100% = TNF-alpha with vehicle only | 1,200 tested, 43% active | activation (% of control), % at 5.7 µM;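 active = activation above the mean of solvent-only control wells plus 3 SD, set per campaign, cut at about 130% in these data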;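 note: TNF-alpha given at a submaximal dose yielding about 80% of full reporter signal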
STAT3 act 2 = human STAT3 activation in STAT1 activator counter-screen. shares compounds with STAT1 activator. U3A cells STAT3-luciferase reporter, IL-6, luminescence; cells lack STAT1; 100 = IL-6 alone, no compound effect. activation (% of control), % at 5.7 µM. 1,200 tested, 46% active. AID 1316;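 active = activation above the solvent-only control well mean plus 3 SD, set per plate batch, cut at about 110% in these data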;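 note: higher means more STAT3 reporter activation so hits are non-selective activators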
A number is an active result.

Screening O=C(N/N=C/c1ccccc1)NC1CCCCC1 returned FLuc inh counter inactive, FLuc stim CS inactive, NF-kB expr up inactive, STAT1 activator inactive and APP 5'UTR act inactive.
O=C(/C=C/c1ccccc1)NC(NC(=S)Nc1cccc(Cl)c1)C(Cl)(Cl)Cl (stereo unspecified) was read as FLuc inh counter inactive, FLuc stim CS inactive, NF-kB expr up inactive, STAT1 activator inactive and APP 5'UTR act inactive.
COc1ccc2c(c1)CCC/C2=N\NC(=O)c1ccoc1C was read as FLuc inh counter inactive, FLuc stim CS inactive, NF-kB expr up inactive, STAT1 activator 151, APP 5'UTR act inactive, STAT1 activ conf 129, NFkB act inactive and STAT3 act 2 inactive.
`CC(=O)Nc1ccc(C(=O)Nc2nc(-c3cccnc3)cs2)cc1` gave FLuc inh counter inactive, FLuc stim CS inactive, NF-kB expr up inactive, STAT1 activator inactive and APP 5'UTR act inactive.
For O=C(/C=C/Nc1cccc(F)c1)c1ccco1 the results were FLuc inh counter 75.8, FLuc stim CS inactive, NF-kB expr up 3.86, STAT1 activator 154.2, APP 5'UTR act inactive, STAT1 activ conf 192.2, NFkB act inactive and STAT3 act 2 115.7.
Screening CCCCOc1ccc(C(=O)OCC(=O)Nc2cc(C)on2)cc1 returned FLuc inh counter inactive, FLuc stim CS inactive, NF-kB expr up inactive, STAT1 activator inactive and APP 5'UTR act inactive.
For O=C1CCCc2nc3c(cc21)C(O)Oc1c-3ccc2ccccc12 (stereo unspecified) the results were FLuc inh counter inactive, FLuc stim CS inactive, NF-kB expr up inactive, STAT1 activator 186, APP 5'UTR act 157, STAT1 activ conf 216, NFkB act 143 and STAT3 act 2 inactive.
`CCOC(=O)c1sc2nc(-c3ccccc3)ccc2c1N` gave FLuc inh counter 82.1, FLuc stim CS inactive, NF-kB expr up inactive, STAT1 activator 173.8, APP 5'UTR act 174.2, STAT1 activ conf 271.6, NFkB act inactive and STAT3 act 2 inactive.
For NC(=O)C1=C[C@H](C2CCCCC2)C[C@H](OCc2ccc(CO)cc2)O1 the results were FLuc inh counter inactive, FLuc stim CS inactive, NF-kB expr up 3.8, STAT1 activator 171, APP 5'UTR act inactive, STAT1 activ conf 163, NFkB act 142 and STAT3 act 2 164.
For CCOc1ccc(NC(C(=O)Nc2cccc(C(C)=O)c2)c2ccccc2)cc1 (stereo unspecified) the results were FLuc inh counter inactive, FLuc stim CS inactive, NF-kB expr up inactive, STAT1 activator inactive and APP 5'UTR act inactive.
Cc1cccc2sc(N(CCCN(C)C)C(=O)c3ccco3)nc12 was read as FLuc inh counter inactive, FLuc stim CS inactive, NF-kB expr up inactive, STAT1 activator inactive and APP 5'UTR act inactive.
CC1(C)CC2(CCO1)N1CC3(C)CN2CC(C)(C1)C3=O (stereo unspecified) was read as STAT1 activator inactive and APP 5'UTR act inactive.
Screening Cc1cccnc1Nc1nc(-c2ccc(O)cc2)cs1 returned FLuc inh counter inactive, FLuc stim CS inactive, NF-kB expr up 7.4, STAT1 activator 151, APP 5'UTR act inactive, STAT1 activ conf 205, NFkB act 141 and STAT3 act 2 111.
Cc1onc(-c2ccccc2)c1C(=O)Nc1nc2c(s1)CCCC2 was read as FLuc inh counter inactive, FLuc stim CS inactive, NF-kB expr up inactive and STAT1 activator inactive.
O=C(/C=C/Nc1ccc(Oc2ccccc2Cl)cc1)c1ccco1 was read as FLuc inh counter inactive, FLuc stim CS inactive, NF-kB expr up 6.21, STAT1 activator 155.2, APP 5'UTR act inactive, STAT1 activ conf 177.8, NFkB act 143.8 and STAT3 act 2 135.1.
O=C(c1ccccc1)c1ccc(N2CCCC2)cc1 was read as FLuc inh counter inactive, FLuc stim CS inactive, NF-kB expr up inactive, STAT1 activator 150.9, APP 5'UTR act inactive, STAT1 activ conf 143.3, NFkB act inactive and STAT3 act 2 inactive.
For CCOc1ccc(NC(=O)c2cccnc2Cl)c([N+](=O)[O-])c1 the results were FLuc inh counter inactive, FLuc stim CS inactive, NF-kB expr up inactive, STAT1 activator inactive and APP 5'UTR act inactive.
`O=c1[nH]c2ccccc2nc1/C=C/c1ccc(F)cc1` gave FLuc inh counter 68, FLuc stim CS inactive, NF-kB expr up inactive, STAT1 activator 159, APP 5'UTR act inactive, STAT1 activ conf 166, NFkB act inactive and STAT3 act 2 inactive.
O=c1/c(=C\c2ccc3c(c2)OCO3)sc2n1CCCN=2 was read as FLuc inh counter inactive, FLuc stim CS inactive, NF-kB expr up 4.7, STAT1 activator 154, APP 5'UTR act inactive, STAT1 activ conf 200, NFkB act 139 and STAT3 act 2 inactive.
O=C(Cc1ccc2c(c1)CCCC2)Nc1ccc2ccccc2c1 was read as FLuc inh counter inactive, FLuc stim CS inactive, NF-kB expr up inactive, STAT1 activator inactive and APP 5'UTR act inactive.
`CC1=CC(=O)N(c2ccc(C)cc2)C1c1ccc(Cl)cc1` (stereo unspecified) gave FLuc inh counter inactive, FLuc stim CS inactive, NF-kB expr up inactive, STAT1 activator inactive and APP 5'UTR act inactive.
`Cc1cccc(Nc2n[nH]c(C)c2[N+](=O)[O-])c1` gave FLuc inh counter inactive, FLuc stim CS inactive, NF-kB expr up 3.74, STAT1 activator 156.2, APP 5'UTR act inactive, STAT1 activ conf 192.5, NFkB act inactive and STAT3 act 2 inactive.
`CCOC(=O)c1c(NC(=O)C2C3C=CC(C3)C2C(=O)O)sc2c1CCCC2` (stereo unspecified) gave FLuc inh counter inactive, FLuc stim CS inactive, NF-kB expr up inactive, STAT1 activator inactive and APP 5'UTR act inactive.
`Cc1ccc(C(=O)/C=C/Nc2cccc([N+](=O)[O-])c2)o1` gave FLuc inh counter 62.5, FLuc stim CS inactive, NF-kB expr up 5.45, STAT1 activator 153.3, APP 5'UTR act inactive, STAT1 activ conf 187.4, NFkB act inactive and STAT3 act 2 inactive.
`CN(CC(=O)OCC(=O)Nc1ccccc1)S(=O)(=O)c1ccc(Cl)cc1` gave FLuc inh counter inactive, FLuc stim CS inactive, NF-kB expr up inactive, STAT1 activator inactive and APP 5'UTR act inactive.
Screening Cc1ccc(CNC(C)(C)CO)cc1 returned FLuc inh counter inactive, FLuc stim CS inactive, NF-kB expr up inactive, STAT1 activator inactive and APP 5'UTR act inactive.
CC[n+]1c(/C=C/c2c[nH]c3ccccc23)ccc2cc(C)ccc21 was read as FLuc inh counter inactive, FLuc stim CS inactive, NF-kB expr up inactive, STAT1 activator inactive and APP 5'UTR act inactive.

Bioassay records as filed in PubChem BioAssay.
